Experimental data as given in ChEMBL document CHEMBL1121696, “Antimicrobial 3-methyleneflavanones” (1981).
Values after ≈ are worked out from the molar mass of the structure shown.

What was measured:
Trichophyton benhamiae [1] = assay: Compound was tested for the antimicrobial activity against Trichophyton mentagrophytes (ATCC 4807); Range is 6.2-12.5; type: functional, Arthroderma benhamiae
Outline: (§1)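 Spores came from Eugon agar slants grown 1 week at 32 °C, suspended at 10⁶/mL in Eugon broth or saline, and applied by Steers replicator. The lowest inhibitory concentration was read after 48-72 h at 32 °C.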

Aspergillus niger = assay: Antimicrobial activity against Aspergillus niger (ATCC 16404); type: functional; outline: as §1
Trichophyton benhamiae [2] = assay: Compound was tested for the antimicrobial activity against Trichophyton mentagrophytes (ATCC 4807); Range is 6.2-25; type: functional, Arthroderma benhamiae; outline: as §1
Candida albicans [3] = assay: Compound was tested for the antimicrobial activity against Candida albicans (ATCC 10231, NRRL Y-477); Range is 100 to >100; type: functional
Outline: (§2)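 Agar dilution MIC. Stocks and twofold serial dilutions in DMF or 50% aqueous DMF were mixed 1:100 into molten Eugon agar, giving final 100, 50, 25, 12.5, 6.2, 3.1 mcg/mL (further dilutions sometimes) and ≤1% DMF. Inocula came from 24 h Eugon agar slants at 32 °C, suspended at 10⁶ cells/mL and applied with a Steers replicator. MIC (lowest concentration inhibiting growth) was read after 24 h at 32 °C.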

Trichophyton benhamiae [4] = assay: Compound was tested for the antimicrobial activity against Trichophyton mentagrophytes (ATCC 4807); Range is 12.5-50; type: functional, Arthroderma benhamiae; outline: as §1
Candida albicans [5] = assay: Compound was tested for the antimicrobial activity against Candida albicans (ATCC 10231, NRRL Y-477); Range is 25 to >100; type: functional; outline: as §2
Staphylococcus aureus [6] = assay: Antimicrobial activity against Staphylococcus aureus (ATCC 6538, NRRL B2747); Range is <3.1-6.2; type: functional; outline: as §2
Staphylococcus aureus [7] = assay: Antimicrobial activity against Staphylococcus aureus (ATCC 6538, NRRL B2747); type: functional; outline: as §2
Candida albicans [8] = assay: Antimicrobial activity against Candida albicans (ATCC 10231, NRRL Y-477); type: functional; outline: as §2
Enterococcus faecalis [9] = assay: Antimicrobial activity against Streptococcus faecalis (ATCC 10541); type: functional; outline: as §2
Trichophyton benhamiae [10] = assay: Antimicrobial activity against Trichophyton mentagrophytes (ATCC 4807); type: functional, Arthroderma benhamiae; outline: as §1
Candida albicans [11] = assay: Compound was tested for the antimicrobial activity against Candida albicans (ATCC 10231, NRRL Y-477); Range is 50-100; type: functional; outline: as §2
Trichophyton benhamiae [12] = assay: Compound was tested for the antimicrobial activity against Trichophyton mentagrophytes (ATCC 4807); Range is 25-50; type: functional, Arthroderma benhamiae; outline: as §1
Trichophyton benhamiae [13] = assay: Compound was tested for the antimicrobial activity against Trichophyton mentagrophytes (ATCC 4807); Range is 12.5-25; type: functional, Arthroderma benhamiae; outline: as §1
Candida albicans [14] = assay: Compound was tested for the antimicrobial activity against Candida albicans (ATCC 10231, NRRL Y-477); Range is 25-50; type: functional; outline: as §2
Trichophyton benhamiae [15] = assay: Compound was tested for the antimicrobial activity against Trichophyton mentagrophytes (ATCC 4807); Range is 6.1-12.5; type: functional, Arthroderma benhamiae; outline: as §1
Trichophyton benhamiae [16] = assay: Compound was tested for the antimicrobial activity against Trichophyton mentagrophytes (ATCC 4807); Range is <3.1-25; type: functional, Arthroderma benhamiae; outline: as §1
Candida albicans [17] = assay: Compound was tested for the antimicrobial activity against Candida albicans (ATCC 10231, NRRL Y-477); Range is 50 to >100; type: functional; outline: as §2
Staphylococcus aureus [18] = assay: Compound was tested for its antimicrobial activity against Staphylococcus aureus (9-195); type: functional; outline: as §2
[19] = system: Clostridium acetobutylicum; assay: Compound was tested for its antimicrobial activity against Clostridium acetobutylicum (ATCC 824); type: functional
Outline: (§3)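 Anaerobic bacteria were grown 72 h at 32 °C in fluid thioglycollate medium and used undiluted to inoculate, by Steers replicator, Eugon agar containing serial twofold compound dilutions made in DMF or 50% aqueous DMF (final 100 to 3.1 mcg/mL, ≤1% DMF). MIC was read after 72 h of anaerobic incubation (Gas-Pak jar) at 37 °C.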

Staphylococcus aureus [20] = assay: Compound was tested for its antimicrobial activity against Staphylococcus aureus (NRRL B2747); type: functional; outline: as §2
Staphylococcus aureus [21] = assay: Compound was tested for its antimicrobial activity against Staphylococcus aureus (ATCC 6538); type: functional; outline: as §2
[22] = Compound was tested for its antimicrobial activity against Sarcina subflava (ATCC 7468); type: functional; outline: as §2
[23] = system: Staphylococcus epidermidis; assay: Compound was tested for its antimicrobial activity against Staphylococcus epidermidis (ATCC 12228); type: functional; outline: as §2
Staphylococcus aureus [24] = assay: Compound was tested for its antimicrobial activity against Staphylococcus aureus (ATCC 151); type: functional; outline: as §2
Enterococcus = assay: Compound was tested for its antimicrobial activity against Enterococcus (9-25)
Cutibacterium acnes = assay: Compound was tested for its antimicrobial activity against Propionibacterium acnes (ATCC 6919); type: functional; outline: as §3
Enterococcus faecalis [25] = assay: Compound was tested for its antimicrobial activity against Streptococcus faecalis (ATCC 10541); type: functional; outline: as §2
Bacillus subtilis = assay: Compound was tested for its antimicrobial activity against Bacillus subtilis (ATCC 6633); type: functional; outline: as §2
Staphylococcus aureus [26] = assay: Compound was tested for its antimicrobial activity against Staphylococcus aureus (9-267); type: functional; outline: as §2
Enterococcus faecalis [27] = assay: Compound was tested for the antimicrobial activity against Streptococcus faecalis (ATCC 10541); Range is 25-50; type: functional; outline: as §2
Trichophyton benhamiae [28] = assay: Compound was tested for the antimicrobial activity against Trichophyton mentagrophytes (ATCC 4807); Range is <3.1-12.5; type: functional, Arthroderma benhamiae; outline: as §1

C=C1C(=O)c2ccccc2OC1c1ccccc1 (configuration not stated)
MIC (Trichophyton benhamiae [1]): 6.2 µg/mL (≈ 26.2 µM)
MIC (Aspergillus niger): 100 µg/mL (≈ 423 µM)

C=C1C(=O)c2ccccc2OC1(c1ccccc1)c1cccs1 (configuration not stated)
MIC (Trichophyton benhamiae [2]): 6.2 µg/mL (≈ 19.5 µM)

C=C1C(=O)c2cc(Br)ccc2OC1c1ccc(Br)cc1 (configuration not stated)
MIC (Candida albicans [3]): > 100 µg/mL
MIC (Trichophyton benhamiae [4]): 12.5 µg/mL (≈ 31.7 µM)

C=C1C(=O)c2ccc(OC)cc2OC1c1ccc(Cl)cc1 (configuration not stated)
MIC (Trichophyton benhamiae [1]): 6.2 µg/mL (≈ 20.6 µM)
MIC (Candida albicans [5]): > 25 µg/mL
MIC (Staphylococcus aureus [6]): < 3.1 µg/mL

O=C1/C(=C/Cl)C(c2ccccc2)Oc2ccccc21 (configuration not stated)
MIC (Staphylococcus aureus [7]): > 100 µg/mL
MIC (Candida albicans [8]): > 100 µg/mL
MIC (Enterococcus faecalis [9]): > 100 µg/mL
MIC (Aspergillus niger): > 100 µg/mL
MIC (Trichophyton benhamiae [10]): > 100 µg/mL

C=C1C(=O)c2ccccc2OC1(C)C
MIC (Staphylococcus aureus [7]): > 100 µg/mL
MIC (Enterococcus faecalis [9]): > 100 µg/mL
MIC (Candida albicans [11]): 50 µg/mL (≈ 266 µM)
MIC (Trichophyton benhamiae [12]): 25 µg/mL (≈ 133 µM)
MIC (Aspergillus niger): > 100 µg/mL

C=C1C(=O)c2ccccc2OC1c1ccc(N(C)C)cc1 (configuration not stated)
MIC (Trichophyton benhamiae [13]): 12.5 µg/mL (≈ 44.7 µM)
MIC (Aspergillus niger): 100 µg/mL (≈ 358 µM)

C=C1COc2ccccc2C1=O
MIC (Staphylococcus aureus [7]): 50 µg/mL (≈ 312 µM)
MIC (Trichophyton benhamiae [1]): 6.2 µg/mL (≈ 38.7 µM)
MIC (Enterococcus faecalis [9]): 100 µg/mL (≈ 624 µM)
MIC (Aspergillus niger): 100 µg/mL (≈ 624 µM)
MIC (Candida albicans [14]): 25 µg/mL (≈ 156 µM)

C=C1C(=O)c2ccccc2OC1c1ccc(Br)cc1 (configuration not stated)
MIC (Trichophyton benhamiae [15]): 6.1 µg/mL (≈ 19.4 µM)
MIC (Staphylococcus aureus [6]): < 3.1 µg/mL

C=C1C(=O)c2ccccc2OC1c1ccc(Cl)cc1 (configuration not stated)
MIC (Trichophyton benhamiae [16]): < 3.1 µg/mL
MIC (Staphylococcus aureus [7]): < 3.1 µg/mL

C=C1C(=O)c2ccccc2OC1c1cccc2ccccc12 (configuration not stated)
MIC (Candida albicans [17]): > 50 µg/mL
MIC (Trichophyton benhamiae [1]): 6.2 µg/mL (≈ 21.7 µM)
MIC (Enterococcus faecalis [9]): 50 µg/mL (≈ 175 µM)
MIC (Aspergillus niger): > 100 µg/mL
MIC (Staphylococcus aureus [6]): < 3.1 µg/mL

Oc1c(I)cc(Cl)c2cccnc12 [CLIOQUINOL]
MIC (Staphylococcus aureus [18]): 12.5 µg/mL (≈ 40.9 µM)
MIC [19]: < 6.2 µg/mL
MIC (Staphylococcus aureus [20]): 12.5 µg/mL (≈ 40.9 µM)
MIC (Staphylococcus aureus [21]): 12.5 µg/mL (≈ 40.9 µM)
MIC [22]: 3.1 µg/mL (≈ 10.1 µM)
MIC [23]: 12.5 µg/mL (≈ 40.9 µM)
MIC (Staphylococcus aureus [24]): 3.1 µg/mL (≈ 10.1 µM)
MIC (Enterococcus): 25 µg/mL (≈ 81.8 µM)
MIC (Cutibacterium acnes): 25 µg/mL (≈ 81.8 µM)
MIC (Enterococcus faecalis [25]): 12.5 µg/mL (≈ 40.9 µM)
MIC (Bacillus subtilis): 6.2 µg/mL (≈ 20.3 µM)
MIC (Staphylococcus aureus [26]): 12.5 µg/mL (≈ 40.9 µM)

C=C1C(=O)c2ccccc2OC1c1ccc(C(C)(C)C)cc1 (configuration not stated)
MIC (Candida albicans [17]): > 50 µg/mL
MIC (Trichophyton benhamiae [13]): 12.5 µg/mL (≈ 42.8 µM)
MIC (Enterococcus faecalis [27]): 25 µg/mL (≈ 85.5 µM)
MIC (Staphylococcus aureus [6]): < 3.1 µg/mL

CN(C)/C=C1\C(=O)c2ccccc2OC1c1ccccc1 (configuration not stated)
MIC (Staphylococcus aureus [7]): > 100 µg/mL
MIC (Candida albicans [8]): > 100 µg/mL
MIC (Enterococcus faecalis [9]): > 100 µg/mL
MIC (Aspergillus niger): > 100 µg/mL
MIC (Trichophyton benhamiae [10]): 100 µg/mL (≈ 358 µM)

C=C1C(=O)c2ccccc2OC1c1cccc(Cl)c1 (configuration not stated)
MIC (Staphylococcus aureus [6]): < 3.1 µg/mL
MIC (Trichophyton benhamiae [28]): < 3.1 µg/mL
